# Screens deposited in PubChem by several laboratories.
# Compounds with a hit are over-represented: about 6.4% of the library has one in this group of screens.
# WT yeast gro inh – growth inhibition of WT yeast, mitochondrial fusion screen. inhibition, % at 10 µM. AID 1362. 190,000 tested, 2.1% active. mitochondrial fusion phenotypic screen, WT strain; in the data active = inhibition above about 58%; tested in S. cerevisiae
# MPTP block – blocks calcium-induced mitochondrial swelling | 360,000 tested, 1.4% active | inhibition, % at 10 µM | isolated mouse mitochondria, Ca2+ swelling absorbance, 30 min | AID 602449;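 active = inhibition of 50% or more, scaled per plate between neutral and stimulator controls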;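 note: 0% = DMSO wells given calcium and 100% = 1 mM EGTA wells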
# GRIN3A LBD mod – NR3A (human) ligand-binding domain modulation. NR3A LBD differential scanning fluorimetry, Tm shift; 0% = protein alone, 100% = glycine-bound protein. 340,000 tested, 2.5% active. Tm shift relative to glycine control, % at 25 µM. AID 1259313;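 active = melting temperature shift of at least 10% of the positive control shift, at one fixed dose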
# TbMetRS inhib – blocks T. brucei methionyl-tRNA synthetase activity; purified T. brucei MetRS, ATP depletion, Kinase-Glo luminescence; inhibition, % at 11.9 µM; 360,000 tested, 0.4% active;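 active = inhibition above a per-plate cutoff of the control wells' mean inhibition plus 3 SD, cut at about 5.5% in these data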;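 note: 0% = DMSO wells median and 100% = median of wells with control inhibitor compound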
#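 technique = Kinase-Glo luminescence, ATP depletion format | system = purified MetRS (methionyl-tRNA synthetase) enzyme from Trypanosoma brucei | timing = 15 min preincubation, 2 h reaction, all 25 °C | evaluation = percent inhibition versus plate control medians | dosing = single dose, 11.9 µM final nominal, 0.9% final DMSO | also added = substrates ATP, L-methionine and bulk Escherichia coli tRNA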
# CHOP inh – blocks CHOP induction under ER stress; CHO-K1 CHOP-promoter luciferase, tunicamycin-induced, 15-18 h; 220,000 tested, 3.8% active; inhibition, % at 10 µM;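 active = compounds that reduced the stress-induced luciferase reporter signal by more than about 70% of percent inhibition, limit read from the data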;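 note: 0% = tunicamycin plus vehicle and 100% = wells without tunicamycin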
# EBV gp42 inh – inhibitors of Epstein-Barr virus glycoprotein 42; Q1HVG2; Fluorescence polarization binding assay, mP read-out; inhibition, % (tested at 21.74 µM); 220,000 tested, 0.42% active; AID 1085; in the data active = inhibition above about 50%
# Target sequence (Q1HVG2 whole entry, looked up): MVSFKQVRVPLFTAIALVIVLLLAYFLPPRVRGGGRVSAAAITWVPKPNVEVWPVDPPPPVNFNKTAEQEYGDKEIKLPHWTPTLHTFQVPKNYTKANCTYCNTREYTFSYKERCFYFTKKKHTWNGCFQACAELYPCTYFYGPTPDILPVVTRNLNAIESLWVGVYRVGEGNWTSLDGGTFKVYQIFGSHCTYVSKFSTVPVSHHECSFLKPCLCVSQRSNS
# Starred values were filed as active, the others as inactive; . = not tested or not shown.
SMILES,WT yeast gro inh,MPTP block,GRIN3A LBD mod,TbMetRS inhib,CHOP inh,EBV gp42 inh
Cc1cccc(C)c1NC(=O)CN1CCNCC1,4,-3,0,-1,87*,-3
CCCCOc1ccc2c(c1)C(=O)c1cc(O)ccc1-2,56,4,34*,0,36,1
O=C(Nc1cccnc1)c1cccc(S(=O)(=O)N2CCc3ccccc32)c1,6,-1,1,0,31,-2
COc1cc([N+](=O)[O-])ccc1-c1ccc(C(=O)Nc2ccc(NC(C)=O)cc2)o1,18,1,-5,0,61,35
O=C(CCS(=O)(=O)c1cccs1)Nc1ccc(C(=O)NC2CCN(Cc3ccccc3)CC2)cc1,10,1,-1,0,9,6
Cc1nc2ccc3nc(NC(=O)c4ccc5c(c4)OCCO5)sc3c2s1,-3,1,-8,1,-51,-41
CCC(=O)N1CCc2cc(Br)cc(S(=O)(=O)CCC(=O)NCCc3ccccc3)c21,-20,1,-1,0,18,4
COc1ccc(CN(CCCN2CCOCC2)C(=O)Nc2cccc(Cl)c2)cc1OC,7,3,-1,-2,22,2
COc1ccc(CNC(=O)N2[C@H]3CC[C@@H]2C=C(c2ccc(F)cc2OCc2ccccc2)C3)cc1OC,.,-2,.,-1,.,.
O=C(CCN1C(=O)/C(=C/c2cccs2)SC1=S)Nc1cccc(O)c1,.,-1,11*,-1,.,.
COC(=O)c1oc(-c2ccc(Cl)cc2)nc1C,-7,1,-1,0,-11,3
Cc1ccccc1CSCC(=O)c1c(N)n(C)c(=O)n(C)c1=O,-6,-1,11*,0,-10,-1
CCSc1nnc(NC(=O)c2cccnc2)s1,4,-1,0,0,-32,-17
COc1cccc(CNCc2ccccc2OC)c1,.,0,-1,0,.,.
O=C(Nc1c(C(=O)c2ccccc2)oc2ccccc12)c1cc(-c2ccccc2O)n[nH]1,19,8,28*,-1,90*,-3
Cc1ccc(C(=O)NC(=S)Nc2ccccc2C(F)(F)F)cc1C,80*,0,-9,-1,63,-3
O=S(=O)(Nc1ccccc1Cl)c1ccc(-c2ccccn2)s1,.,4,-4,0,.,.
COC(=O)c1ccccc1NCc1cc(=O)oc2cc(O)c(O)cc12,.,4,-6,0,.,.
Nn1cnnc1N/N=C/c1ccc(Cl)c([N+](=O)[O-])c1,-3,0,-2,1,7,2
c1ccc(Nc2ncnc3c2oc2ccccc23)cc1,13,-4,-8,-1,19,-9
COc1cc(/C=C2/NC(=O)NC2=O)cc(Br)c1OCc1ccccc1,-11,1,-4,-1,94*,-19
CSc1nnc(-c2ccncc2)n1/N=C/c1cn(-c2ccccc2)nc1-c1ccc(Cl)cc1,.,1,0,0,35,-9
CC(C)(C)C(=O)/C=c1\[nH]c(=O)/c(=C\c2ccc(F)cc2)s1,-3,2,2,0,81*,1
CCOC(=O)N1CCN(Cc2nc(N)nc(Nc3ccc(Oc4ccccc4)cc3)n2)CC1,15,1,-5,-2,74*,-10
CCCn1c(=O)c2c(nc3n2CCN3Cc2ccco2)n(C)c1=O,-9,-2,0,0,2,2
SMILES,WT yeast gro inh,MPTP block,GRIN3A LBD mod,TbMetRS inhib,CHOP inh,EBV gp42 inh
O=C(NCCc1c[nH]c2ccccc12)c1ccc2nc[nH]c2c1,.,0,27*,0,.,.
Cc1ccc(-n2cc(CN(C)Cc3ncc[nH]3)c(-c3cccc(C)c3)n2)cc1,59*,48,-2,-1,22,-11
O=C(CC1SC(=Nc2ccccc2)N(CCCO)C1=O)Nc1ccc(Cl)cc1 (stereo not drawn),5,1,-7,14*,27,-2
Cc1cc(NCCCn2ccnc2)n2ncc(-c3ccc(Cl)cc3)c2n1,64*,1,-7,-1,.,8
COc1ccc(Cc2nnc(SCC(=O)NC3CCCC3)o2)cc1,1,-1,19*,0,-4,-19
COc1ccc(/C(N)=N/OC(=O)Cc2cccs2)cc1,1,0,11*,-1,-9,5
Cc1ccc(C(=O)NC(NC(=S)Nc2ccc(S(N)(=O)=O)cc2)C(Cl)(Cl)Cl)cc1 (stereo not drawn),13,7,19*,2,23,19
Cc1ccc(NCc2ccccc2)cc1,-14,1,1,-1,6,-6
COc1cc2ccccc2cc1C(=O)N1CC(C)OC(C)C1 (stereo not drawn),.,-1,2,0,.,.
Cc1ccc(C(=O)Nc2sc(C)c(C)c2C(=O)c2ccccc2)cc1,33,4,20*,0,32,-1
Cc1sc(-c2ccncc2)nc1OC(=O)c1ccccc1,-1,-6,-5,0,18,-19
Cc1ccc(/C=N\NC(=O)c2cc(OCC(F)(F)F)ccc2OCC(F)(F)F)cc1,8,0,14*,0,55,3
O=C(Cc1cccc(NC(=O)C2CCN(C(=O)CCc3ccccc3)CC2)c1)Nc1cccc(C(=O)N2CCOCC2)c1,.,0,-3,-1,.,.
CCOC(=O)C1(Cc2ccccc2)CCN(Cc2ccc(C)s2)CC1,10,6,0,-1,90*,-15
CN(C)S(=O)(=O)c1cccc(NC(=S)NC23CC4CC(CC(C4)C2)C3)c1,.,26,10*,0,.,.
CC1(NC(=S)Nc2ccc3ccccc3c2)CCS(=O)(=O)C1 (stereo not drawn),.,3,-2,0,7,-15
COc1cc(/C=C/C(=O)c2ccc(NS(=O)(=O)c3ccc(C)cc3)cc2)ccc1OC(F)F,-22,3,23*,1,37,-1
Cc1ccc(OCCC(=O)OCC(=O)Nc2ccc(Cl)cn2)cc1,17,-4,0,0,74*,0
CCOc1ccccc1N(CC(=O)Nc1cc(OC)ccc1OC)S(=O)(=O)c1ccccc1,.,2,-4,0,.,.
CC(C)c1ccc(/C=C/C(=O)N2CCCCCC2)cc1,17,1,-1,-1,5,2
COc1ccccc1NC(=S)NC(=O)CCCOc1ccc(Cl)cc1Cl,18,6,6,1,77*,4
O=C(NNC(=O)c1ccc(Br)o1)c1csc(N2CCOCC2)n1,.,-2,0,0,.,.
CN(Cc1ccc(Cl)s1)C(=O)CCl,-31,4,-1,0,105*,6
Clc1ccc(-c2nnc(-c3ccco3)nc2N2CCCCC2)cc1,66*,-1,-2,1,43,3
